HTRA1 inh – HTRA1 (human) protease inhibition; recombinant HTRA1, FP-rhodamine activity-based probe, fluorescence polarization; inhibition, % at 5.96 µM; 340,000 compounds, 0.5% hits; in the data active = inhibition above about 36%;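 also: 0% = enzyme with DMSO and 100% = wells lacking enzyme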
Target sequence (Q92743 whole entry, looked up): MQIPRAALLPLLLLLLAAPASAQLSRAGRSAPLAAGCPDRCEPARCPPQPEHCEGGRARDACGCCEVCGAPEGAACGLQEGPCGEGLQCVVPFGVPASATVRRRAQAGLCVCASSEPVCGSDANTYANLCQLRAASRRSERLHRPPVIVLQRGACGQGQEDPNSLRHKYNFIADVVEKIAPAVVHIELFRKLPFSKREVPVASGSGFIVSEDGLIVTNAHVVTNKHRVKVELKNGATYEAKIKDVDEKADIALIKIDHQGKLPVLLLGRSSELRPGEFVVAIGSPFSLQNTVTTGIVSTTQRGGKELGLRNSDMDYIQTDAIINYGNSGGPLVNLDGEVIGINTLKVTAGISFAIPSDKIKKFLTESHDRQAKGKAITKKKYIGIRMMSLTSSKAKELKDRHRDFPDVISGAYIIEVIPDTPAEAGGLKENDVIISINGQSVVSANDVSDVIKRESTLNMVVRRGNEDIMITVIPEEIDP
TCR CD3 inh – human TCR-CD3 binding inhibition. TAMRA-labeled TCR probe fluorescence, biochemical. inhibition, % at 9.4 µM. AID 651800. 360,000 compounds, 0.37% hits;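 also: recombinant mutant TCR 2C K166C tagged with TAMRA read by polarization; 0% = receptor in buffer alone and 100% = receptor with positive control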
SIAE inh – human SIAE inhibition, primary screen | Q9HAT2 | SIAE FP-Rh probe binding, fluorescence polarization | inhibition, % at 9.66 µM | 370,000 compounds, 0.69% hits;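 active = inhibition above a cutoff: mean of compounds within the control limits plus 3 SD of those, cut at about 17% in these data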;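 also: 0% = plate median of compound wells and 100% = probe without SIAE protein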
PAD4 inh – inhibitors of human PAD4; Q9UM07; recombinant PAD4, RCA probe fluorescence polarization; inhibition, % at 6.36 µM; 330,000 compounds, 0.41% hits; AID 485272;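 active = percent inhibition above a cutoff equal to the mean of all tested compounds plus 3 SD, cut at about 15% in these data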;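 also: 0% = PAD4 with RCA probe and DMSO and 100% = probe without PAD4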
mABHD4 FP – inhibitors of mouse ABHD4 | purified mABHD4, FP-Rh probe fluorescence polarization | AID 720543 | 370,000 compounds, 0.54% hits | inhibition, % at 8.92 µM | Q8VD66;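 active = inhibition exceeding the mean over every tested compound plus 3 SD, cut at about 30% in these data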;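 also: 0% = plate median of compound wells and 100% = S159A mutant with DMSO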
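Doses – 8.92 µM, single dose · Material – wild-type mouse ABHD4 protein · Replication – single well per compound (singlicate) · Measure – percent inhibition of probe binding, normalized to plate controls · Schedule – 45 min compound pre-incubation plus 60 min probe step, 25 °C · Detection – fluorescence polarization with parallel and perpendicular emission, 525/598 nm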
PRMT1 FP inh – inhibitors of human PRMT1; recombinant PRMT1, activity-based probe fluorescence polarization; 370,000 compounds, 1.3% hits; inhibition, % at 2.79 µM; AID 652257; Q99873;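 active = inhibition above about 21% made by adding two undisclosed values, limit read from the data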
BSA TAMRA ctr – BSA probe counter-screen for TCR-CD3 inhibitors. inhibition, % at 9.4 µM. TAMRA-labeled BSA probe fluorescence counterscreen. 1,200 compounds, 10% hits. shares compounds with TCR CD3 inh; in the data active = inhibition above about 23%;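 also: 0% = buffer low control and 100% = reference high control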
TCR-CD3 conf – TCR-CD3 interaction inhibition, confirmation | shares compounds with TCR CD3 inh | TAMRA-labeled TCR probe fluorescence binding assay | inhibition, % at 9.4 µM | 1,200 compounds, 48% hits | AID 652036
* marks the source's active call; other numbers are inactive results; · = not tested or not shown. Sampled rows, rich in hits. Any-hit rate of the full collection: about 2.9%. Rule as the data show it, unless noted: active = inhibition above about 19%; inactive = the rest.

SMILES | HTRA1 inh | TCR CD3 inh | SIAE inh | PAD4 inh | mABHD4 FP | PRMT1 FP inh | BSA TAMRA ctr | TCR-CD3 conf
O=C1N2CCc3ccccc3C2CS(=O)(=O)N1CCc1ccccc1 (stereo not given) | · | · | -2 | · | 5 | -5 | · | ·
CCOC(=O)c1c(C)nc2sc(C(=O)Nc3ccc(C(C)=O)cc3)c(N)c2c1-c1ccc(OC)cc1 | -18 | 24* | -41 | -2 | -16 | 3 | 6 | 12
O=C(N/N=C/c1cc([N+](=O)[O-])ccc1O)c1c[nH]c2ccccc12 | 5 | 21* | 7 | 4 | 2 | -3 | -6 | 14
CCN(CC)CCCNC(=S)N(CCO)Cc1cc2cc3c(cc2[nH]c1=O)OCCO3 | -2 | -2 | 1 | 2 | 11 | 7 | · | ·
Cc1[nH]c(C)c2c(=O)n(-c3ccccc3)ncc12 | -3 | 31* | -94 | -6 | -83 | 4 | 11 | 9
O=C(/C=C(\Nc1ccc(Cl)c(Cl)c1)c1ccccc1)c1ccccc1 | · | 6 | 1 | · | 3 | 0 | · | ·
O=C(Cc1ccccc1)N/N=C/c1cc(Br)cc(Br)c1O | 20 | 23* | 14 | -2 | 7 | 5 | -7 | 25*
Cc1ccc(NCc2ccccc2)cc1 | 4 | 8 | 7 | 2 | 1 | -2 | · | ·
CCC(CC)NC(=O)c1cccc([N+](=O)[O-])c1C | 1 | -6 | -4 | 2 | -1 | 0 | · | ·
Cc1ccc(NCc2nnc(SCC(=O)O)n2-c2ccc(C)cc2)cc1 | 4 | -3 | 3 | -4 | 2 | 0 | · | ·
COc1ccc(OCc2cc(C(=O)N[C@H]3CCCCNC3=O)no2)c(Cl)c1 | 1 | 21* | 2 | 2 | -1 | -3 | 1 | 0
Cc1ccc(S(=O)(=O)N2CCC(C(=O)NNC(=O)c3ccccc3O)CC2)cc1C | 16 | 41* | 1 | 5 | 1 | -1 | 3 | 32*
COc1ccc2c(c1)c(=O)oc1c(C)c(OCc3ccc(C(=O)O)cc3)ccc12 | -1 | · | · | 0 | · | · | · | ·
Cc1cc(C(=O)N/N=C/c2cccc([N+](=O)[O-])c2O)n[nH]1 | 1 | 29* | 5 | 3 | 15 | 0 | -8 | 9
O=C(OCc1ccc(F)cc1)c1ccc2c(c1)-c1ccccc1C2=O | -1 | 3 | 10 | 1 | -2 | 1 | · | ·
Cc1ccc(Cn2cc(CN3[C@@H](Cc4ccccc4)COc4cc(Br)ccc4S3(=O)=O)nn2)cc1 | · | · | 1 | · | 4 | -2 | · | ·
O=C(NNC(=S)NC(=O)c1cccs1)c1ccc(O)cc1 | 7 | 26* | -2 | · | 2 | -4 | -7 | 23*
Oc1ccc(Br)cc1/C=N/n1c(COc2ccccc2)n[nH]c1=S | 11 | 20* | 5 | · | 0 | 3 | 3 | 14
CC(OC(=O)/C=C/c1ccco1)C(=O)Nc1cccc([N+](=O)[O-])c1 (stereo not given) | 0 | 6 | 3 | 2 | 3 | -1 | · | ·
O=C(N/N=C/c1cc(Cl)cc([N+](=O)[O-])c1O)C1CC1 | 11 | 21* | 2 | 5 | 16 | -2 | -11 | 17
O=C1NN=COc2ccccc21 | 6 | 21* | -4 | 0 | -3 | -1 | -12 | 11
CC1=NN(C(=O)c2ccccc2F)C(O)(c2ccc(Cl)cc2)C1 (stereo not given) | 22 | 23* | -4 | 1 | 0 | 3 | -9 | 18
CCOC(=O)c1c(C)[nH]c(C(=O)N/N=C/c2cc([N+](=O)[O-])ccc2O)c1C | 14 | 21* | -1 | 4 | 1 | 1 | -10 | 41*
O=C(OCC(=O)N1CCc2ccccc21)c1c2c(nc3ccccc13)CCCC2 | -48 | 44* | -9 | 4 | -4 | -3 | 1 | 4
O=C(NCCc1c[nH]c2ccccc12)OCc1cn(Cc2ccc(F)cc2F)nn1 | · | · | 10 | · | -3 | -3 | · | ·
SMILES | HTRA1 inh | TCR CD3 inh | SIAE inh | PAD4 inh | mABHD4 FP | PRMT1 FP inh | BSA TAMRA ctr | TCR-CD3 conf
O=C(Nc1cccc(S(=O)(=O)NC2=NCCC2)c1)c1cc(-c2ccco2)nc2ccccc12 | 14 | 23* | 6 | -6 | 11 | 14 | -2 | 32*
C[C@@H]1CN([C@H](C)CO)C(=O)c2cc(NC(=O)Nc3ccc(C(F)(F)F)cc3)ccc2O[C@H]1CN(C)S(=O)(=O)c1ccc(Cl)cc1 | -89 | 54* | -159 | -8 | -99 | 3 | 25* | 52*
O=C(COc1cc2oc(=O)c3c(c2cc1Cl)CCCC3)N1C[C@H]2C[C@@H](C1)c1cccc(=O)n1C2 | -6 | 2 | -7 | -2 | -7 | -3 | · | ·
Cc1cc(O)c2c(c1)C(=O)c1cc(O)cc(O)c1C2=O | 14 | 6 | 4 | -10 | 27 | 12 | · | ·
Cc1ccc(Cn2cc(CN(C(C)(C)C)S(=O)(=O)c3ccc(F)cc3Br)nn2)cc1 | · | · | 3 | · | -9 | -1 | · | ·
Cc1ccc(-c2nn(-c3ccccc3)cc2C(N)=O)o1 | -11 | 3 | 0 | -4 | -4 | 19 | · | ·
CC(=O)Nc1ccc(NC(=O)CC(c2ccccc2)c2ccccc2)cc1 | -4 | 114* | 5 | -3 | 3 | 0 | 23* | 7
CCCCCCCCN1C(=O)[C@@H](CC(=O)N2CCN(C(=O)OCC)CC2)C[C@@]2(C(=O)OC)C1=C[C@H](COCc1ccccc1)O[C@@H]2C | · | · | 3 | · | 4 | -4 | · | ·
COc1ccccc1C(=O)NCCC(=O)NNC(=O)c1ccccc1O | -5 | 45* | 6 | -6 | 8 | 9 | -16 | 30*
Cc1ccc(Cn2cc(CN3[C@H](CC(C)C)COc4cc(Br)ccc4S3(=O)=O)nn2)cc1 | · | · | 0 | · | -1 | -5 | · | ·
N#CC1CCN(c2nc(-c3ccc(Br)cc3)cs2)CC1 | · | · | -4 | · | -5 | -1 | · | ·
Cc1cc(/C=N/n2c(COc3ccccc3C)nc3ccccc3c2=O)c(O)c([N+](=O)[O-])c1 | 32 | 21* | 10 | -8 | 3 | -2 | 14 | 53*
Cc1c(C(=O)OCC(=O)Nc2cccc(S(N)(=O)=O)c2)oc2c1ccc1ccccc12 | -42 | 25* | -23 | -3 | -36 | -4 | 3 | 5
C=CCOc1cccc(/C=C2\C(=O)N(Cc3ccc(C)cc3)C(C)=C2C(=O)OC)c1 | -34 | 1 | -7 | -7 | -10 | -3 | · | ·
O=C(COC(=O)CSc1ccc(Cl)cc1)Nc1ccccc1 | -3 | -4 | -7 | -4 | -3 | 1 | · | ·
CCn1c2ccccc2c2cc(NC(=O)COC(=O)c3cccc(F)c3F)ccc21 | · | · | -1 | · | 0 | 3 | · | ·
CC(C)C[C@@H]1NC(=O)[C@H]2C[C@@]3(C)c4ccccc4N[C@H]3N2C1=O | · | · | 3 | · | 6 | -1 | · | ·
O=C1CCC(NC(=O)Cc2ccccc2)C(=O)N1 (stereo not given) | · | -7 | 5 | · | 6 | 11 | · | ·
